MC4R barr agon – human MC4R agonism via beta-arrestin | P32245 | 0.98% of 360,000 active | activation, % at 8.9 µM | U2OS MC4R beta-arrestin complementation, luminescence; percent of melanotan II response, DMSO zero;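 active = activation above a per-plate cutoff, the mean activation of sample wells on that plate plus 3 SD, cut at about 8% in these data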
Target sequence (P32245 whole entry, looked up): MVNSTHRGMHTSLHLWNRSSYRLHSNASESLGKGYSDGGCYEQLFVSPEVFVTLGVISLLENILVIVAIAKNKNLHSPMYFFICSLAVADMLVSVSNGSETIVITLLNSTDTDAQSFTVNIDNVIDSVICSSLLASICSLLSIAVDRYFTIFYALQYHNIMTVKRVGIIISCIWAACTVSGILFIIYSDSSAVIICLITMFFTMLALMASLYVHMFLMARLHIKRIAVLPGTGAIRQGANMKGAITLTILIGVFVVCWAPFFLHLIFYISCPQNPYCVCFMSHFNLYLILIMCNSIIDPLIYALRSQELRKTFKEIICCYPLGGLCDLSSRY
ABCB6 inh MLPCN – blocks the human ABCB6 transporter; K562-ABCB6 porphyrin accumulation, flow cytometry, 1 h; active compounds read low; fluorescence ratio to DMSO, % at 10 µM; 0.19% of 360,000 active;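 active = fluorescence ratio to DMSO below 75%, the collection mean minus 3 SD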;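 note: signal is porphyrin accumulated inside mitochondria; 100% equals median channel fluorescence of DMSO control wells; lower ratio means ABCB6 inhibition with less porphyrin fluorescence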
iPSC survival up – hiPSC single-cell survival enhancement; survival enhancement, % at 20 µM; ATPlite luminescence; 100% = ROCK inhibitor wells, 0% = DMSO; 0.044% of 360,000 active; AID 602274; in the data active = survival enhancement above about 18%;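 note: cells exposed to compounds for 16 hours before the ATP read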
MC4R antag cAMP – antagonists of human melanocortin 4 receptor (MC4R). P32245. MC4R-expressing cells, MTII-stimulated cAMP, LANCE TR-FRET. inhibition, % at 6.5 µM. 0.48% of 360,000 active;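 active = inhibition above its plate's cutoff, the mean of tested wells on that plate plus 3 SD, cut at about 29% in these data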;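 note: 0% = Melanotan II alone and 100% = Melanotan II plus saturating MCL0020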
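System: U2OS-MC4R stable cell line; Technique: Eu-cAMP/anti-cAMP TR-FRET, emission 671 nm; Repeats: single well per compound; Also added: Melanotan II; Dosing: one concentration, 6.5 µM nominal; Schedule: 30-min compound, 1-h challenge, 1-h detection, room temperature.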
Granule exo inh – lytic granule exocytosis inhibition; TALL-104 LAMP-1 surface exposure, flow cytometry; cells stimulated with thapsigargin and PMA; inhibition, % at 10 µM; 0.66% of 360,000 active;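 active = inhibition above about 55%, limit read from the data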
Tb MetRS inh – blocks T. brucei methionyl-tRNA synthetase activity; purified T. brucei MetRS, ATP depletion, Kinase-Glo luminescence; inhibition, % at 11.9 µM; 0.4% of 360,000 active;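 active = inhibition above a per-plate cutoff of the control wells' mean inhibition plus 3 SD, cut at about 5.5% in these data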;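 note: 0% = DMSO wells median and 100% = median of wells with control inhibitor compound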
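technique = Kinase-Glo luminescence, ATP depletion format | system = purified MetRS (methionyl-tRNA synthetase) enzyme from Trypanosoma brucei | timing = 15 min preincubation, 2 h reaction, all 25 °C | evaluation = percent inhibition versus plate control medians | dosing = single dose, 11.9 µM final nominal, 0.9% final DMSO | also added = substrates ATP, L-methionine and bulk Escherichia coli tRNA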
An asterisk follows results filed as active; i = inactive; · = no result given. The list is not random: actives were taken first. Their share in the collection is about 2.6%.

SMILES	MC4R barr agon	ABCB6 inh MLPCN	iPSC survival up	MC4R antag cAMP	Granule exo inh	Tb MetRS inh
O=C(Nc1ccc(-c2nc3ccccc3o2)cc1)c1cccnc1	0	99	-3	12	-2	0
O=C(COc1cccc(Cl)c1)N/N=C\c1cc2ccccc2nc1Cl	9.0*	95	-2	5	-2	0
O=C(CO/N=C/c1ccccc1O)N1CCc2ccccc21	0	97	-1	0	-2	0
c1ccc(-c2nc(-n3nc4ccccc4n3)nc3ccccc23)cc1	-1	105	-1	6	65*	0
COc1ccc(OC)c(C2=Nn3c(nnc3-c3ccncc3)SC2)c1	-1	102	0	1	64*	0
N#Cc1ccccc1NC(=O)COC(=O)c1ccc2c(c1)OCO2	-3	96	0	10	5	0
COCCNC(=O)C(c1ccc(F)cc1)N(C(=O)CCC(=O)Nc1ccccn1)c1cccc(C)c1 (stereo unspecified)	-2	97	0	0	-18	0
COCCCn1c(SCc2cccc(C(F)(F)F)c2)nc2cc(OC)c(OC)cc2c1=N	1	94	5	12	-2	-1
Cc1cccc2sc(=S)[nH]c12	·	99	0	·	-13	-1
COc1cccc(OCC(=O)Nc2ccccc2-c2ccccc2)c1	2	100	0	-7	2	-1
COc1ccccc1OCCNC(=O)C1CC(=O)N(Cc2ccc(C)cc2)C1 (stereo unspecified)	-3	99	0	3	1	0
O=C(COC(=O)c1cc(S(=O)(=O)N2CCOCC2)ccc1O)NCCc1ccccc1	0	85	0	9	2	0
CCCCS(=O)(=O)/C=C\C=C/S(=O)(=O)CCCC	-4	69*	6	14	43	-1
CC(=O)Nc1cc(-c2ccc(CO)cc2)cn2c(-c3ccc(F)c(Cl)c3)cnc12	9.1*	113	0	15	9	0
CC(=O)Oc1cccc(C(=O)Nc2ccccc2C(=O)N2CCCC2)c1	-4	97	0	1	3	0
O=C1N(CN2CCOCC2)c2ccccc2C12OCC(CCl)O2 (stereo unspecified)	0	94	1	14	-6	-1
COC(=O)C1=C(CSc2nccn2C)NC(=O)NC1c1cc(C)ccc1C (stereo unspecified)	0	99	2	9	5	0
CCOC(=O)C1CCN(S(=O)(=O)c2ccc(Cl)cc2OC)CC1	-1	98	2	3	1	-1
Cc1cccc(C(=O)Nc2nnc(SCC(=O)Nc3ccc4c(c3)oc3ccccc34)s2)c1	9.4*	97	-2	1	-4	0
CN(C)c1ccc(C=c2c3ccccc3n3c2cc(-c2ccccc2)[n+]3C)cc1	-2	i	-4	-23	89*	0
O=C(C1=C[C@H](c2csc3ccccc23)C[C@H](OCCCCO)O1)N1CCN(Cc2ccc3c(c2)OCO3)CC1	0	98	0	18	8	0
O=c1[nH]c2ccc(Cl)cc2c(-c2ccccc2)c1[N+](=O)[O-]	9.3*	91	0	4	11	-1
CN=C(Nc1cccc(Cl)c1)SC1CC(=O)N(c2ccc(OC)cc2)C1=O (stereo unspecified)	4	103	1	20	3	1
CCOc1ccc(NC(=O)c2nnn(CC(=O)Nc3ccccc3OCC)c2N)cc1	2	103	-1	13	1	0
CCN(CC1CCCO1)C(=O)c1cc(COc2ccccc2SC)on1 (stereo unspecified)	-1	92	0	1	2	0
SMILES	MC4R barr agon	ABCB6 inh MLPCN	iPSC survival up	MC4R antag cAMP	Granule exo inh	Tb MetRS inh
CCOC(=O)C1=C(O)c2ccccc2C(=O)/C1=C\c1ccc(C)cc1	2	i	-4	25	97*	0
Cc1ccccc1Nc1cc2ccccc2c(=O)[nH]1	0	105	6	1	1	13*
O=C(NN=Cc1cc(=O)[nH]c(=O)[nH]1)c1ccncc1	0	93	0	7	-8	0
CCOC(=O)c1sc2ncn(/N=C/c3ccc(O)c(OC)c3)c(=O)c2c1C	2	96	3	18	105*	0
COCCNC(=S)N/N=C(\C)c1cc2ccccc2o1	-3	70*	-1	-2	0	0
CC(C)C[C@H](NC(=O)c1nc[nH]c1C(=O)NCC(=O)OC(C)(C)C)C(=O)OCc1ccccc1	9.4*	95	-1	19	1	0
O=C(OCn1ncc(Br)c(Br)c1=O)c1ccccc1Cl	-2	46*	35*	6	98*	-1
CC(C)(C)C1CCC(=NNC(=O)c2cc3c(s2)CCCC3)CC1 (stereo unspecified)	0	104	0	5	-3	0
O=C(NCCc1ccccc1)Nc1cccc(Cl)c1	-3	98	1	15	2	0
CCOC(=O)c1c(C)nc2sc3c(c2c1-c1ccc(OC)cc1)NC(c1ccccc1)NC3=O (stereo unspecified)	-1	95	26*	-31	2	0
O=C1C(CO)C(CO)C(CO)C1CO (stereo unspecified)	-1	86	3	0	69*	0
Cc1c(C)c(C)c(CO/N=C/c2cccs2)c(C)c1C	-2	95	0	4	88*	0
N#Cc1ccc(COc2cccnc2[N+](=O)[O-])cc1	-2	95	1	-3	1	-1
C=CCN1C(=O)/C(=C/c2ccc(-c3ccc(F)cc3)o2)SC1=S	-2	153	2	2	93*	0
O=C(COc1coc(CN2CCN(c3ccc(F)cc3)CC2)cc1=O)NC1CCCCC1	0	94	0	6	-1	-1
C=CCn1c(CCCNC(=O)c2ccccc2OC)nc2ccccc21	-2	100	1	-9	3	0
CCCCc1cn([C@@H](CCCCNC(=O)OC(C)(C)C)C(=O)N2CCN(C(=O)OC(C)(C)C)CC2)nn1	-1	97	0	4	103*	0
COc1cccc(N(CC(=O)NC2CCCCC2)C(=O)Cn2nnc(-c3ccc(C)o3)n2)c1	2	96	0	2	-5	0
Cc1ccc(-c2ccc(/C=C3\C(=O)ON=C3c3ccccc3)o2)c([N+](=O)[O-])c1	1	97	-2	21	106*	-1
Cn1c(-c2ccc([N+](=O)[O-])cc2)nc2ccccc21	-1	90	2	9	3	0

Screens: PubChem, several laboratories
